Where “and” joins values, the source holds several entries; their conditions need not be identical. Equal entries are not always repeated. Where two headings read alike, the source gives them in different places.
How the values were obtained:
Akt = experiment: pS473 Akt phosphorylation by pancreatic growth factors; format: cell-based; settings: rat pancreatic acini; data not shown
cSrc = settings: murine fibroblasts; cited from earlier work
Yes = settings: cited from earlier work; for activation of Yes by EGF and PDGF: hepatocytes and fibroblasts
Lyn [1] = settings: cited from earlier work
SFK = settings: cited from earlier work
adenylate cyclase = settings: cited from earlier work; for adenylate cyclase activation: rat pancreatic acini; for activation of PLC cascades or adenylate cyclase: pancreatic acinar cell
Src = settings: cited from earlier work
Yes kinase [2] = format: cell-based, rat; settings: for Yes pY416 phosphorylation, time course, 1 min: 1 min incubation; for tmax (Yes pY416 phosphorylation) / t1/2 (Yes pY416 phosphorylation): CCK (100 nM) or TPA (1 µM)
Summary of the method: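 Collagenase-dispersed rat acini were preincubated 2 h at 37 °C, then incubated with CCK (100 nM) or TPA (1 µM) for times up to 15 min. Yes was immunoprecipitated (4 µg anti-Yes, protein G, overnight 4 °C), then blotted for pY416 and total Yes and read by densitometry. Values are % of zero-time control, mean ± S.E., n=7, with t1/2 from curve fitting.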

Yes kinase [3] = format: cell-based, rat; settings: for association of Yes with p125FAK, PYK2, PI3K, PKD, p130Cas, Shc and PKCδ (Co-IP) / association of Yes with Raf, Cbl or ERK1/2 (Co-IP): CCK 100 nM 2.5 min or TPA 1 µM 5 min; for association of Yes with p125FAK, PYK2, PI3K, PKD, p130Cas, Shc and PKCδ (Co-IP): 8 experiments; for association between Yes and PI3K / association of Yes with autophosphorylated forms pY397 p125FAK and pY402 PYK2: CCK or TPA; for direct association of Raf, Cbl or ERK1/2 with Yes, reverse Co-IP: Cbl or ERK1/2 antibodies, detection with Yes antibodies; for association of Yes with Cbl or Erk 1/2 (Co-IP), discussion / association of Yes with focal adhesion kinases, PKCδ, Shc, p130Cas, PI3K, PTEN and PKD (Co-IP): TPA and CCK, physiological and supramaximal concentrations
Lyn [4] = settings: pancreatic acini; cited from earlier work
PKC-δ and Src = settings: PC-12 cells and parotid cells; cited from earlier work
[5] = test system: endoplasmic reticulum Ca^2+-ATPase; experiment: Effect of Ca2+ depletion on CCK- and TPA-stimulated pY416 Yes phosphorylation; format: cell-based, rat; settings: for inhibition of TPA-/CCK-stimulated Yes activation (thapsigargin, words): TPA and CCK as stimulants
[6] = test system: [Ca^2+i] increase stimulated by CCK; settings: thapsigargin, calcium-free medium; cited from earlier work
CCK2 receptors = experiment: CCK2 receptor ligands: pY416 Yes phosphorylation in rat pancreatic acini; format: cell-based; settings: gastrin 10 nM, 1 min
Fyn = settings: cited from earlier work
Yes kinase [7] = format: cell-based, rat
Summary of the method: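 Rat pancreatic acini were prepared by collagenase digestion, preincubated 2 h at 37 °C in HEPES buffer (pH 7.45), then exposed to graded concentrations of CCK or CCK-JMV at 37 °C. Yes was immunoprecipitated from lysates and immunoblotted for pY416 Src family, with total Yes as loading control, and quantified by densitometry.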

PKC = experiment: Effect of PKC inhibition on CCK- and TPA-stimulated pY416 Yes phosphorylation; format: cell-based, rat
Summary of the method: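 Rat acini were pretreated with the PKC inhibitor GF109203X (5 µM) during preincubation, then incubated with 100 nM CCK (1 min) or 1 µM TPA (2.5 min) at 37 °C. Lysates were immunoprecipitated with anti-Yes and blotted for pY416 Src family and total Yes, quantified by densitometry. Results are expressed as % of control, mean ± S.E., n=4.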

Hck = settings: endothelial cells; cited from earlier work
[8] = from CCK-JMV partial stimulation

Epidermal growth factor (NSNTGCPPSYDGYCLNGGVCMYVESVDRYVCNCVIGYIGERCQHRDLRWWKLR; UniProt P07522 974-1026, looked up) [EGF]
pS473 Akt phosphorylation (Akt): stimulated pS473 Akt phosphorylation | cSrc activation (cSrc): activate the SFK, cSrc | activation of Yes by EGF and PDGF (Yes): stimulated activation of Yes

bombesin
Lyn activation in pancreatic acinar cells (Lyn [1]): activated

Secretin: activates adenylate cyclase in rat pancreatic acini
Lyn activation in pancreatic acinar cells (Lyn [1]): weakly stimulated | SFK activation by secretin (SFK; other studies): activated the SFKs | adenylate cyclase activation (adenylate cyclase): activates adenylate cyclase

insulin-like growth factor 1 [IGF-1]
pS473 Akt phosphorylation (Akt): stimulated pS473 Akt phosphorylation | Src activation by IGF (Src; differentiating preadipocytes): stimulates Src activation

vasoactive intestinal peptide [VIP]
adenylate cyclase activation (adenylate cyclase): activates adenylate cyclase

CCCCCCCCCCCCCC(=O)O[C@@H]1[C@@H](C)[C@@]2(O)[C@@H](C=C(CO)C[C@]3(O)C(=O)C(C)=C[C@@H]23)[C@@H]2C(C)(C)[C@]12OC(C)=O [TPA, 12-O-tetradecanoylphorbol-13-acetate]
Yes pY416 phosphorylation, time course, 1 min (Yes kinase [2]; means±S.E., 7 experiments): 153±25 % of control | tmax (Yes pY416 phosphorylation) (Yes kinase [2]; 7 experiments): 2.49±0.29 min | t1/2 (Yes pY416 phosphorylation) (Yes kinase [2]; means±S.E., 7 experiments): 1.25±0.24 min | Yes pY416 phosphorylation, time course, 2.5 min (Yes kinase [2]; TPA, 2.5 min, means±S.E., 7 experiments, p<0.05): 266±47 % of control | duration of increased Yes pY416 phosphorylation (Yes kinase [2]; sustained increase): 15 min | association of Yes with p125FAK, PYK2, PI3K, PKD, p130Cas, Shc and PKCδ (Co-IP) (Yes kinase [3]): produced an increase in the association of Yes | association of Yes with Raf, Cbl or ERK1/2 (Co-IP) (Yes kinase [3]; data not shown): not with Raf, Cbl or ERK1/2 | association between Yes and PI3K (Yes kinase [3]): stimulated an association between Yes and PI3K | association of Yes with autophosphorylated forms pY397 p125FAK and pY402 PYK2 (Yes kinase [3]): stimulates an association of Yes with each of their specific autophosphorylated forms | direct association of Raf, Cbl or ERK1/2 with Yes, reverse Co-IP (Yes kinase [3]): did not obtained any stimulated direct association with Yes | association of Yes with Cbl or Erk 1/2 (Co-IP), discussion (Yes kinase [3]): not with Cbl or Erk 1/2 | association of Yes with focal adhesion kinases, PKCδ, Shc, p130Cas, PI3K, PTEN and PKD (Co-IP) (Yes kinase [3]): stimulate the association of Yes | association of Lyn with PKC-δ, Shc, p125FAK and Pyk-2 (Lyn [4]): stimulated its association with PKC-δ, Shc, p125FAK and Pyk-2 | association of PKC-δ and Src (PKC-δ and Src): neither TPA nor carbachol stimulated the association of PKC-δ and Src

C[N+](C)(C)CCOC(N)=O [carbachol]
Lyn activation in pancreatic acinar cells (Lyn [1]): activated | association of PKC-δ and Src (PKC-δ and Src): neither TPA nor carbachol stimulated the association of PKC-δ and Src

C/C=C(/C)C(=O)O[C@H]1C(C)=C2[C@H]([C@@H]1OC(=O)CCCCCCC)[C@@](C)(OC(C)=O)C[C@H](OC(=O)CCC)[C@@]1(O)[C@H]2OC(=O)[C@@]1(C)O [Thapsigargin]
inhibition of TPA-/CCK-stimulated Yes activation (thapsigargin, words) [5]: inhibit TPA−/CCK-stimulated Yes | inhibition of TPA-/CCK-stimulated Yes activation (thapsigargin, words) ([5]; listed as thapsigargin): did not completely inhibit CCK-stimulated Yes activation | reduction of CCK-stimulated Yes activation by thapsigargin (Ca2+ depletion) ([5]; thapsigargin, calcium-depleting conditions, + CCK): 71% | inhibition of CCK-stimulated [Ca2+]i increase [6]: completely inhibit

platelet-derived growth factor [PDGF]
pS473 Akt phosphorylation (Akt): stimulated pS473 Akt phosphorylation | cSrc activation (cSrc): activate the SFK, cSrc | activation of Yes by EGF and PDGF (Yes): stimulated activation of Yes

Gastrin
pY416 Yes phosphorylation by gastrin (CCK2 receptors): did not produce any increase in pY416 Yes phosphorylation

insulin: pancreatic growth factor
pS473 Akt phosphorylation (Akt): stimulated pS473 Akt phosphorylation | SFK activation by insulin (SFK; skeletal muscle cells): stimulates SFK activation | Fyn activation by insulin (Fyn; ovarian cells): stimulates Fyn activation

COOH-terminal octapeptide of cholecystokinin [CCK]
maximal stimulation of Y416 phosphorylation of Yes (Yes kinase [7]; CCK 100 nM, means±S.E., 5 experiments): 280±16 % of control | lowest concentration with detectable increase in Y416 phosphorylation of Yes (Yes kinase [7]; CCK dose-response): 10 pM | share of CCK stimulation of Yes mediated by high affinity CCK1 receptor state (Yes kinase [7]; [8]): 64% | share of CCK stimulation of Yes mediated by low affinity CCK1 receptor state (Yes kinase [7]; [8]): 36% | Yes pY416 phosphorylation, time course, 1 min (Yes kinase [2]; means±S.E., 7 experiments): 310±43 % of control | tmax (Yes pY416 phosphorylation) (Yes kinase [2]; 7 experiments): 1 min and 0.98±0.14 min | t1/2 (Yes pY416 phosphorylation) (Yes kinase [2]; means±S.E., 7 experiments): 0.309±0.042 min and 0.31±0.04 min | Yes pY416 phosphorylation, time course, 30 s (Yes kinase [2]; CCK, 30-second incubation, means±S.E., 7 experiments, p<0.05): 278±27 % of control | association of Yes with p125FAK (Co-IP), low CCK (Yes kinase [3]; CCK 100 pM and 0.1 nM, 2.5 min): not with ^p125FAK | association of Yes with Raf, Cbl or ERK1/2 (Co-IP), low CCK (Yes kinase [3]; CCK 100 pM and 0.1 nM, data not shown): with Raf, Cbl or ERK1/2 (data not shown) | association of Yes with p125FAK, PYK2, PI3K, PKD, p130Cas, Shc and PKCδ (Co-IP) (Yes kinase [3]): produced an increase in the association of Yes | association of Yes with Raf, Cbl or ERK1/2 (Co-IP) (Yes kinase [3]; data not shown): not with Raf, Cbl or ERK1/2 | association between Yes and PI3K (Yes kinase [3]): stimulated an association between Yes and PI3K | association of Yes with autophosphorylated forms pY397 p125FAK and pY402 PYK2 (Yes kinase [3]): stimulates an association of Yes with each of their specific autophosphorylated forms | direct association of Raf, Cbl or ERK1/2 with Yes, reverse Co-IP (Yes kinase [3]): did not obtained any stimulated direct association with Yes | association of Yes with Cbl or Erk 1/2 (Co-IP), discussion (Yes kinase [3]): not with Cbl or Erk 1/2 | association of Yes with focal adhesion kinases, PKCδ, Shc, p130Cas, PI3K, PTEN and PKD (Co-IP) (Yes kinase [3]): stimulate the association of Yes | Lyn activation in pancreatic acinar cells (Lyn [1]): activated | activation of Yes through CCK2 receptors (Yes; rat pancreatic acinar cell line AR42J): activate Yes through CCK2 receptors | association of Lyn with PKC-δ, Shc, p125FAK and Pyk-2 (Lyn [4]): stimulated its association with PKC-δ, Shc, p125FAK and Pyk-2

CN(C)CCCn1cc(C2=C(c3c[nH]c4ccccc34)C(=O)NC2=O)c2ccccc21 [GF109203X]
decrease in CCK-stimulated activation of Yes by PKC inhibitor (PKC; GF109203X + CCK): 80% | inhibition of TPA-/CCK-stimulated Yes activation (PKC inhibitor, words) (PKC; TPA and CCK as stimulants): inhibit TPA−/CCK-stimulated Yes

basic fibroblast growth factor [bFGF]
pS473 Akt phosphorylation (Akt): stimulated pS473 Akt phosphorylation | SFK activation in pancreatic acinar cells (SFK; bFGF, pancreatic acinar cells): not activate SFK | cSrc activation (cSrc): activate the SFK, cSrc

Endothelin-1: interacts with ET-1 and ET-3 receptors in the pancreatic acinar cell
Lyn activation in pancreatic acinar cells (Lyn [1]): weakly stimulated | SFK activation by endothelin (SFK; different cells): activates SFKs in different cells | Fyn activation by endothelin (Fyn; endothelial cells): activated the SFK Fyn | Src inhibition by endothelin (Src; endothelial cells): inhibited | Yes activity with endothelin (Yes; endothelial cells): unaltered | Hck inhibition by endothelin (Hck): inhibited | activation of PLC cascades or adenylate cyclase (adenylate cyclase): does not activate PLC cascades nor activate adenylate cyclase | activation of PLC cascades or adenylate cyclase (adenylate cyclase; listed as endothelin): does not stimulate phospholipase C or adenylate cyclase
